Data published in ChEMBL document CHEMBL4689842, “EUbOPEN Chemogenomics Library wave 1” (2021).
Where “and” joins values, the source holds several entries; their conditions need not be identical. Equal entries are not always repeated.

Columns and labels:
Format in all cases: toxicity, cell-based
HEK-293T [1] = experiment: Multiplex assay against HEK293T; conditions: human, 10 µM, compound concentration 10 uM;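 on Population Tubulin-Different-Phenotype (%): share of the cells with healthy nuclei that show this phenotype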
How it was run: (§1)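 Cells stained live at seeding with Hoechst33342, BioTracker Green Microtubule Cytoskeleton Dye, MitoTracker Red and Annexin V Alexa Fluor 680 were imaged on a CQ1 microscope at 37°C and 5% CO2 after compound addition. Their classification by CellPathfinder machine-learning gating ran from Hoechst high-intensity objects versus normal cells, to healthy, pyknosed or fragmented nuclei among normal cells, to mitotic or apoptotic among pyknosed cells. Tubulin, mitochondrial-mass and membrane-permeability phenotypes are per cents of healthy-nucleus cells.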

U2OS = experiment: Incucyte cell viability with U2OS; conditions: human, 10 µM, compound concentration 10 uM; further: filed as whole numbers so only -1 and 0 and 1 occur
Fibroblast [2] = experiment: Multiplex assay against human fibroblast; conditions: 10 µM, compound concentration 10 uM; how it was run: as §1
Fibroblast [3] = experiment: Incucyte cell viability with human fibroblast; conditions: 10 µM, compound concentration 10 uM; further: filed as whole numbers so only -1 and 0 and 1 occur
HEK-293T [4] = experiment: Incucyte cell viability with HEK293T; conditions: human, 10 µM, compound concentration 10 uM; further: filed as whole numbers so only -1 and 0 and 1 occur
[5] = 12 h, replicate number 1, timepoint 12 hours
[6] = 12 h, replicate number 2, timepoint 12 hours
[7] = 18 h, replicate number 1, timepoint 18 hours
[8] = 24 h, replicate number 1, timepoint 24 hours
[9] = 0 h, replicate number 1, timepoint 0 hours
[10] = 6 h, replicate number 1, timepoint 6 hours

C#Cc1cccc(Nc2ncnc3cc(OCCOC)c(OCCOC)cc23)c1 [ERLOTINIB]
Population Apoptotic (%) (HEK-293T [1]; 12 h, replicate 1): 61% and 22% and 23% | Population Fragmented Nuclei (%) (HEK-293T [1]; 12 h, replicate 1): 11% and 22% and 20% | Population Healthy Nuclei (%) (HEK-293T [1]; 12 h, replicate 1): 23% and 55% and 63% | Population Hoechst High Intensity Objects (%) (HEK-293T [1]; 12 h, replicate 1): 14% and 12% | Population Membrane Permeable-Phenotype (%) (HEK-293T [1]; 12 h, replicate 1): 8% and 18% and 7% | Population Mitotic Cells (%) (HEK-293T [1]; 12 h, replicate 1): 38% and 77% and 76% | Population Normal (%) (HEK-293T [1]; 12 h, replicate 1): 85% and 87% | Total Cell Count (HEK-293T [1]; 12 h, replicate 1): 229 and 602 and 657 | Population Fragmented Nuclei (%) (HEK-293T [1]; 12 h, replicate 2): 12% and 6% and 7% | Population Hoechst High Intensity Objects (%) (HEK-293T [1]; 12 h, replicate 2): 5% and 2% | Population Mitotic Cells (%) (HEK-293T [1]; 12 h, replicate 2): 49% and 88% and 94% | Population Normal (%) (HEK-293T [1]; 12 h, replicate 2): 94% and 97% | Population Fragmented Nuclei (%) (HEK-293T [1]; 24 h, replicate 1): 10% and 13% and 15% | Population Healthy Nuclei (%) (HEK-293T [1]; 24 h, replicate 1): 31% and 68% and 74% | Population Hoechst High Intensity Objects (%) (HEK-293T [1]; 24 h, replicate 1): 16% and 12% and 8% | Population Mitotic Cells (%) (HEK-293T [1]; 24 h, replicate 1): 29% and 68% and 78% | Population Normal (%) (HEK-293T [1]; 24 h, replicate 1): 83% and 87% and 91% | Total Cell Count (HEK-293T [1]; 24 h, replicate 1): 250 and 573 and 727 | Population Healthy Nuclei (%) (HEK-293T [1]; 24 h, replicate 2): 38% and 82% and 70% | Population Hoechst High Intensity Objects (%) (HEK-293T [1]; 24 h, replicate 2): 2% and 3% | Population Normal (%) (HEK-293T [1]; 24 h, replicate 2): 97% and 96% | Population Apoptotic (%) (HEK-293T [1]; 48 h, replicate 1): 64% | Population Fragmented Nuclei (%) (HEK-293T [1]; 48 h, replicate 1): 20% | Population Healthy Nuclei (%) (HEK-293T [1]; 48 h, replicate 1): 22% | Population Hoechst High Intensity Objects (%) (HEK-293T [1]; 48 h, replicate 1): 20% | Population Membrane Permeable-Phenotype (%) (HEK-293T [1]; 48 h, replicate 1): 2% | Population Mitochondria Different-Phenotype (%) (HEK-293T [1]; 48 h, replicate 1): 88% | Population Mitotic Cells (%) (HEK-293T [1]; 48 h, replicate 1): 35% | Population Normal (%) (HEK-293T [1]; 48 h, replicate 1): 79% | Population Pyknosed Nuclei (%) (HEK-293T [1]; 48 h, replicate 1): 57% | Population Tubulin-Different-Phenotype (%) (HEK-293T [1]; 48 h, replicate 1): 91% | Total Cell Count (HEK-293T [1]; 48 h, replicate 1): 254 | Population Apoptotic (%) (HEK-293T [1]; 48 h, replicate 2): 45% | Population Fragmented Nuclei (%) (HEK-293T [1]; 48 h, replicate 2): 4% | Population Healthy Nuclei (%) (HEK-293T [1]; 48 h, replicate 2): 56% | Population Hoechst High Intensity Objects (%) (HEK-293T [1]; 48 h, replicate 2): 5% | Population Membrane Permeable-Phenotype (%) (HEK-293T [1]; 48 h, replicate 2): 5% | Population Mitochondria Different-Phenotype (%) (HEK-293T [1]; 48 h, replicate 2): 81% | Population Mitotic Cells (%) (HEK-293T [1]; 48 h, replicate 2): 54% | Population Normal (%) (HEK-293T [1]; 48 h, replicate 2): 94% | Population Pyknosed Nuclei (%) (HEK-293T [1]; 48 h, replicate 2): 38% | Population Tubulin-Different-Phenotype (%) (HEK-293T [1]; 48 h, replicate 2): 97% | Total Cell Count (HEK-293T [1]; 48 h, replicate 2): 197 | Growth Rate (U2OS; 0 h, replicate number 2, timepoint 0 hours): 1 | Growth Rate (U2OS; 6 h, replicate number 2, timepoint 6 hours): 0 | Growth Rate (U2OS; [5]): 1 | Growth Rate (U2OS; [6]): 0 | Growth Rate (U2OS; [7]): 0 | Growth Rate (U2OS; [8]): 1 | Growth Rate (U2OS; 24 h, replicate number 2, timepoint 24 hours): 0 | Population Apoptotic (%) (Fibroblast [2]; 12 h, replicate 1): 59% and 66% | Population Fragmented Nuclei (%) (Fibroblast [2]; 12 h, replicate 1): 22% and 24% and 20% | Population Healthy Nuclei (%) (Fibroblast [2]; 12 h, replicate 1): 35% and 58% and 62% | Population Hoechst High Intensity Objects (%) (Fibroblast [2]; 12 h, replicate 1): 10% and 11% and 15% | Population Mitotic Cells (%) (Fibroblast [2]; 12 h, replicate 1): 40% and 33% and 29% | Population Normal (%) (Fibroblast [2]; 12 h, replicate 1): 89% and 88% and 84% | Population Pyknosed Nuclei (%) (Fibroblast [2]; 12 h, replicate 1): 41% and 16% | Total Cell Count (Fibroblast [2]; 12 h, replicate 1): 125 and 263 and 267 | Population Membrane Permeable-Phenotype (%) (Fibroblast [2]; 12 h, replicate 2): 10% and 9% and 13% | Population Normal (%) (Fibroblast [2]; 12 h, replicate 2): 57% and 66% and 91% | Population Apoptotic (%) (Fibroblast [2]; 24 h, replicate 1): 60% and 66% | Population Fragmented Nuclei (%) (Fibroblast [2]; 24 h, replicate 1): 23% and 27% and 21% | Population Healthy Nuclei (%) (Fibroblast [2]; 24 h, replicate 1): 46% and 52% and 60% | Population Hoechst High Intensity Objects (%) (Fibroblast [2]; 24 h, replicate 1): 22% and 12% and 19% | Population Mitotic Cells (%) (Fibroblast [2]; 24 h, replicate 1): 40% and 39% and 33% | Population Normal (%) (Fibroblast [2]; 24 h, replicate 1): 77% and 87% and 80% | Population Pyknosed Nuclei (%) (Fibroblast [2]; 24 h, replicate 1): 30% and 19% and 18% | Total Cell Count (Fibroblast [2]; 24 h, replicate 1): 127 and 268 and 287 | Population Apoptotic (%) (Fibroblast [2]; 24 h, replicate 2): 100% and 57% and 75% | Population Hoechst High Intensity Objects (%) (Fibroblast [2]; 24 h, replicate 2): 28% and 38% | Population Normal (%) (Fibroblast [2]; 24 h, replicate 2): 71% and 61% | Population Pyknosed Nuclei (%) (Fibroblast [2]; 24 h, replicate 2): 10% and 16% | Population Apoptotic (%) (Fibroblast [2]; 48 h, replicate 1): 87% | Population Fragmented Nuclei (%) (Fibroblast [2]; 48 h, replicate 1): 41% | Population Healthy Nuclei (%) (Fibroblast [2]; 48 h, replicate 1): 41% | Population Hoechst High Intensity Objects (%) (Fibroblast [2]; 48 h, replicate 1): 16% | Population Membrane Permeable-Phenotype (%) (Fibroblast [2]; 48 h, replicate 1): 23% | Population Mitochondria Different-Phenotype (%) (Fibroblast [2]; 48 h, replicate 1): 33% | Population Mitotic Cells (%) (Fibroblast [2]; 48 h, replicate 1): 12% | Population Normal (%) (Fibroblast [2]; 48 h, replicate 1): 83% | Population Pyknosed Nuclei (%) (Fibroblast [2]; 48 h, replicate 1): 17% | Population Tubulin-Different-Phenotype (%) (Fibroblast [2]; 48 h, replicate 1): 89% | Total Cell Count (Fibroblast [2]; 48 h, replicate 1): 113 | Population Apoptotic (%) (Fibroblast [2]; 48 h, replicate 2): 50% | Population Fragmented Nuclei (%) (Fibroblast [2]; 48 h, replicate 2): 28% | Population Healthy Nuclei (%) (Fibroblast [2]; 48 h, replicate 2): 62% | Population Hoechst High Intensity Objects (%) (Fibroblast [2]; 48 h, replicate 2): 23% | Population Membrane Permeable-Phenotype (%) (Fibroblast [2]; 48 h, replicate 2): 19% | Population Mitochondria Different-Phenotype (%) (Fibroblast [2]; 48 h, replicate 2): 19% | Population Mitotic Cells (%) (Fibroblast [2]; 48 h, replicate 2): 50% | Population Normal (%) (Fibroblast [2]; 48 h, replicate 2): 76% | Population Pyknosed Nuclei (%) (Fibroblast [2]; 48 h, replicate 2): 9% | Population Tubulin-Different-Phenotype (%) (Fibroblast [2]; 48 h, replicate 2): 95% | Total Cell Count (Fibroblast [2]; 48 h, replicate 2): 86 | Growth Rate (Fibroblast [3]; [9]): 0 | Growth Rate (Fibroblast [3]; [10]): 0 | Growth Rate (Fibroblast [3]; [5]): 0 | Growth Rate (Fibroblast [3]; [6]): 1 | Growth Rate (Fibroblast [3]; [7]): 0 | Growth Rate (Fibroblast [3]; [8]): 0 | Growth Rate (HEK-293T [4]; [9]): 0 | Growth Rate (HEK-293T [4]; [10]): 0 | Growth Rate (HEK-293T [4]; [5]): 0 | Growth Rate (HEK-293T [4]; [7]): 0 | Growth Rate (HEK-293T [4]; [8]): 0
